ChEMBL document CHEMBL1122043, “A new class of nitrosoureas. 4. Synthesis and antitumor activity of disaccharide derivatives of 3,3-disubstituted 1-(2-chloroethyl)-1-nitrosoureas” (J Med Chem, 1982)

Key:
[1] = tested on: L1210; assay: Antitumor activity against Leukemia L1210 cells in male BDF1 mice at the dose of 400 mg/kg/day x5 (i.p.) expressed as maximal increase in life-span; type: functional, Mus musculus; conditions: route intraperitoneal
How it was run: (§1)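 L1210 leukemia cells (10^5) given ip to male BDF1 mice. Ip dosing started 24 h after inoculation and was given once daily for 5 days. Life-span increase was calculated as ILS (%) = (T/C-1) × 100. Optimal dose was the daily dose giving the maximum increase in life-span.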

[2] = Therapeutic index value for anti-L1210 activity.; conditions: mouse; for selectivity ratio: read-out: TI
How it was run: (§2)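 Mice were male BDF1 inoculated ip with 10^5 L1210 cells. Ip treatment began 24 h later. Therapeutic ratio = OD/ILS30. ILS30 is the daily dose giving a 30% increase in life-span over control. OD is the daily dose giving the maximum increase in life-span.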

[3] = Therapeutic index value for anti-Ehrlich activity.; conditions: mouse; for selectivity ratio: read-out: TI
How it was run: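 Ehrlich ascites cells (10^6) were inoculated ip into 5 female ICR mice. Ip dosing began 24 h later and was given once daily for 5 days. Therapeutic ratio = MTD/MED. MED is the minimum dose giving 100% inhibition of tumor growth. MTD is the maximum dose giving 100% inhibition without mouse deaths.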

[4] = tested on: L1210; assay: Antitumor activity against Leukemia L1210 cells in male BDF1 mice at the dose of 230 mg/kg/day x1 (i.p.) expressed as maximal increase in life-span; type: functional, Mus musculus; conditions: route intraperitoneal
How it was run: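 Male BDF1 mice (six or eight) received 10^5 L1210 cells ip. A single ip dose, in (mg/kg)/day × 1, was given 24 h after inoculation. ILS (%) = (T/C-1) × 100. The optimal dose was the dose giving the maximum increase in life-span.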

[5] = tested on: L1210; assay: Antitumor activity against Leukemia L1210 cells in BDF1 mice at the dose of 50 mg/kg/day x5 (i.p.) expressed as maximal increase in life-span; type: functional, Mus musculus; conditions: route intraperitoneal; how it was run: as §1
[6] = tested on: L1210; assay: Antitumor activity against Leukemia L1210 cells in BDF1 mice at the dose of 130 mg/kg/ day *5 (i.p.) expressed as maximal increase in life-span; type: functional, Mus musculus; conditions: route intraperitoneal; in the assay text read “25 mg/kg/ day” for “130 mg/kg/ day”; how it was run: as §1
[7] = tested on: L1210; assay: Antitumor activity against Leukemia L1210 cells in male BDF1 mice at the dose of 100 mg/kg/day x5 (i.p.) expressed as maximal increase in life-span; type: functional, Mus musculus; conditions: route intraperitoneal; how it was run: as §1
[8] = […] required for antitumor activity against Ehrlich ascites carcinoma cells in […] mice.; type: functional, Mus musculus
[9] = Therapeutic index value for anti L1210 activity; Inactive; how it was run: as §2
[10] = tested on: L1210; assay: Antitumor activity against Leukemia L1210 cells in male BDF1 mice at the dose of 200 mg/kg/day x5 (i.p.) expressed as maximal increase in life-span; type: functional, Mus musculus; conditions: route intraperitoneal; how it was run: as §1
[11] = tested on: L1210; assay: Antitumor activity against Leukemia L1210 cells in BDF1 mice at the dose of 6.25 mg/kg/day x5 (i.p.) expressed as maximal increase in life-span; type: functional, Mus musculus; conditions: route intraperitoneal; how it was run: as §1
[12] = tested on: L1210; assay: Antitumor activity against Leukemia L1210 cells in male BDF1 mice at the dose of 6.25 mg/kg/day x5 (i.p.) expressed as maximal increase in life-span; type: functional, Mus musculus; conditions: route intraperitoneal; how it was run: as §1
[13] = tested on: L1210; assay: Antitumor activity against Leukemia L1210 cells in BDF1 mice at the dose of 25 mg/kg/day x1 (i.p.) expressed as maximal increase in life-span; conditions: route intraperitoneal
[14] = Minimum effective dose required for antitumor activity against Ehrlich ascites carcinoma cells in female ICR mice.
[15] = Maximum tolerated dose required antitumor activity against Ehrlich ascites carcinoma cells in female ICR mice.
[16] = tested on: L1210; assay: Antitumor activity against Leukemia L1210 cells in BDF1 mice at the dose of 6.25 mg/kg/day x 5 (ip), maximum increase in life-span; type: functional, Mus musculus
How it was run: (§3)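 Male BDF1 mice were inoculated ip with 10^5 L1210 leukemia cells. Drug was given ip once daily for 5 days, starting 24 h after inoculation. ILS (%) = (T/C-1) × 100. The recorded value is the ILS at the optimal dose, meaning the daily dose giving the maximum increase in life-span.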

[17] = tested on: L1210; assay: Antitumor activity against Leukemia L1210 cells in male BDF1 mice at the dose of 50 mg/kg/day x5 (i.p.) expressed as maximal increase in life-span; type: functional, Mus musculus; conditions: route intraperitoneal; how it was run: as §1
[18] = tested on: L1210; assay: Antitumor activity against Leukemia L1210 cells in BDF1 mice at the dose of 400 mg/kg/day x 5 (ip), maximum increase in life-span; type: functional, Mus musculus; how it was run: as §3
[19] = tested on: L1210; assay: Antitumor activity against Leukemia L1210 cells in male BDF1 mice at the dose of 200 mg/kg/day x5 (ip) expressed as maximal increase in life-span; type: functional, Mus musculus; how it was run: as §1
[20] = tested on: L1210; assay: Antitumor activity against Leukemia L1210 cells in male BDF1 mice at the dose of 25 mg/kg/day x5 (i.p.) expressed as maximal increase in life-span; type: functional, Mus musculus; conditions: route intraperitoneal; how it was run: as §3
[21] = tested on: L1210; assay: Antitumor activity against Leukemia L1210 cells in BDF1 mice at the dose of 50 mg/kg/day x 1 (i.p.), ILS30; conditions: route intraperitoneal

Row | Compound | selectivity ratio [2] | selectivity ratio [3] | ILS30 [7] | MED [8] | other results
1 | CC(C)CN(C(=O)N(CCCl)N=O)C1OC(COC2OC(CO)C(O)C(O)C2O)C(O)C(O)C1O (stereo unspecified) | 1.1 | 1 | – | – | ILS30 [1]: 350
2 | CC(C)CN(C(=O)N(CCCl)N=O)C1OC(CO)C(O)C(O)C1O (stereo unspecified) | 50 | – | – | – | TI [2]: 34.2; ILS30 [4]: 2.6; ILS30 [5]: 1; ILS30 [6]: 0.73
3 | CCC(C)N(C(=O)N(CCCl)N=O)C1OC(CO)C(OC2OC(CO)C(O)C(O)C2O)C(O)C1O (stereo unspecified) | 66.7 | 128 | 1.5 | 1.56 mg kg-1 5day-1 | –
4 | CN(C(=O)N(CCCl)N=O)C1OC(CO)C(OC2OC(CO)C(O)C(O)C2O)C(O)C1O (stereo unspecified) | 11.4 | 32 | 8.8 | – | –
5 | CC(C)N(C(=O)N(CCCl)N=O)C1OC(CO)C(OC2OC(CO)C(O)C(O)C2O)C(O)C1O (stereo unspecified) | 18.5 | 32 | 5.4 | – | –
6 | CCCCCCCCCCCCCCCCN(C(=O)N(CCCl)N=O)C1OC(CO)C(OC2OC(CO)C(O)C(O)C2O)C(O)C1O (stereo unspecified) | – | 32 | – | – | TI [9]: Not Active
7 | O=NN(CCCl)C(=O)N(CC1CCCO1)C1OC(CO)C(OC2OC(CO)C(O)C(O)C2O)C(O)C1O (stereo unspecified) | 33.3 | 64 | – | 3.12 mg kg-1 5day-1 | ILS30 [10]: 6
8 | CCCCCN(C(=O)N(CCCl)N=O)C1OC(CO)C(OC2OC(CO)C(O)C(O)C2O)C(O)C1O (stereo unspecified) | 28.6 | 64 | 3.5 | 3.12 mg kg-1 5day-1 | –
9 | COCCN(C(=O)N(CCCl)N=O)C1OC(CO)C(OC2OC(CO)C(O)C(O)C2O)C(O)C1O (stereo unspecified) | 11.8 | 64 | – | 3.12 mg kg-1 5day-1 | ILS30 [10]: 17
10 | C=CCCN(C(=O)N(CCCl)N=O)C1OC(CO)C(OC2OC(CO)C(O)C(O)C2O)C(O)C1O (stereo unspecified) | 64.5 | 128 | – | 1.56 mg kg-1 5day-1 | ILS30 [10]: 3.1
11 | C=C(C)CN(C(=O)N(CCCl)N=O)C1OC(CO)C(OC2OC(CO)C(O)C(O)C2O)C(O)C1O (stereo unspecified) | 62.5 | 128 | – | 1.56 mg kg-1 5day-1 | ILS30 [10]: 3.2
12 | CCOCCN(C(=O)N(CCCl)N=O)C1OC(CO)C(OC2OC(CO)C(O)C(O)C2O)C(O)C1O (stereo unspecified) | 37 | 64 | 2.7 | 3.12 mg kg-1 5day-1 | –
13 | O=NN(CCCl)C(=O)N[C@@H]1O[C@H](CO)[C@@H](O)[C@H](O)[C@H]1O | 7.8 | 32 | – | – | ILS30 [11]: 0.8; ILS30 [12]: 0.8; ILS30 [13]: 1.1; MED [14]: 0.39 mg kg-1 5day-1; MTD [15]: 12.5 mg kg-1 5day-1; ILS max [16]: >198.6%
14 | COCCCN(C(=O)N(CCCl)N=O)C1OC(CO)C(OC2OC(CO)C(O)C(O)C2O)C(O)C1O (stereo unspecified) | 26.7 | 64 | – | 3.12 mg kg-1 5day-1 | ILS30 [10]: 7.5
15 | CCCN(C(=O)N(CCCl)N=O)C1OC(CO)C(OC2OC(CO)C(O)C(O)C2O)C(O)C1O (stereo unspecified) | 20.4 | 64 | 4.9 | – | –
16 | CCCCCCN(C(=O)N(CCCl)N=O)C1OC(CO)C(OC2OC(CO)C(O)C(O)C2O)C(O)C1O (stereo unspecified) | 3.6 | 32 | – | – | ILS30 [17]: 14
17 | O=NN(CCCl)C(=O)N(Cc1ccc(Cl)cc1)C1OC(CO)C(OC2OC(CO)C(O)C(O)C2O)C(O)C1O (stereo unspecified) | 10 | 128 | – | 1.56 mg kg-1 5day-1 | ILS30 [10]: 20
18 | O=NN(CCCl)C(=O)N(CC1CCCCC1)C1OC(CO)C(OC2OC(CO)C(O)C(O)C2O)C(O)C1O (stereo unspecified) | 12.5 | 32 | 8 | 3.12 mg kg-1 5day-1 | –
19 | O=NN(CCCl)C(=O)N(CC1CC1)C1OC(CO)C(OC2OC(CO)C(O)C(O)C2O)C(O)C1O (stereo unspecified) | 28.6 | 64 | 3.5 | 1.56 mg kg-1 5day-1 | –
20 | CC(=O)OCC1OC(N(CC(C)C)C(=O)N(CCCl)N=O)C(OC(C)=O)C(OC(C)=O)C1COCC1OC(COC(C)=O)C(OC(C)=O)C(OC(C)=O)C1OC(C)=O (stereo unspecified) | – | – | – | – | ILS max [18]: 18%
21 | C=CCN(C(=O)N(CCCl)N=O)C1OC(CO)C(OC2OC(CO)C(O)C(O)C2O)C(O)C1O (stereo unspecified) | 50 | 64 | 2 | 1.56 mg kg-1 5day-1 | –
22 | CCCCN(C(=O)N(CCCl)N=O)C1OC(CO)C(OC2OC(CO)C(O)C(O)C2O)C(O)C1O (stereo unspecified) | 22.2 | 32 | 4.5 | 6.25 mg kg-1 5day-1 | –
23 | CC(C)CN(C(=O)N(CCCl)N=O)C1OC(CO)C(OC2OC(CO)C(O)C(O)C2O)C(O)C1O (stereo in doubt; 37) | – | – | 1.2 | – | ILS30 [4]: 7.3; TI [3]: 256
24 | CC(C)CN(C(=O)N(CCCl)N=O)C1OC(CO)C(OC2OC(CO)C(O)C(O)C2O)C(O)C1O (stereo in doubt; 63) | – | – | – | 100 mg kg-1 5day-1 | TI [2]: 1.3; ILS30 [19]: 160; TI [3]: 2
25 | O=NN(CCCl)C(=O)NC1CCCCC1 [LOMUSTINE] | 5.1 | 4 | – | – | ILS30 [20]: 4.9; ILS30 [21]: 9.3 mg/kg; MED [14]: 12.5 mg kg-1 5day-1; MTD [15]: 50 mg kg-1 5day-1
26 | Cc1ncc(CNC(=O)N(CCCl)N=O)c(N)n1 [NIMUSTINE] | 9.3 | 8 | – | – | ILS30 [20]: 2.9; MED [14]: 3.12 mg kg-1 5day-1; MTD [15]: 25 mg kg-1 5day-1
